{"data": "Published values of several laboratories", "target": "Misshapen-like kinase 1 (MINK1, Homo sapiens, UniProt Q8N4C8)", "note": "Protocols differ between the studies behind these lines."}
{"Structure (SMILES)": "O=C1NC(=O)c2cc(Nc3ccc(F)cc3)c(Nc3ccc(F)cc3)cc21", "observed": "cell-free assay", "tested at": "0.5 µM", "quantity": "remaining signal", "value": "99%"}
{"Structure (SMILES)": "COc1cc(-c2cc(-c3ccc(N4CCNCC4)cc3)cnc2N)cc(OC)c1OC", "observed": "enzyme activity", "action": "inhibitor", "tested at": "0.1 µM", "quantity": "inhibition", "value": "74%"}
{"Structure (SMILES)": "Cc1sc(C(=O)NC2COC2)cc1-n1cc(NC(=O)Nc2c(F)cccc2Cl)cn1", "observed": "enzyme activity", "action": "inhibitor", "tested at": "10 µM", "quantity": "remaining activity", "value": "102%"}
{"Structure (SMILES)": "Cc1ccc(NC(=O)c2ccc(C)c(C(F)(F)F)c2)cc1C#Cc1nn(C2CCC(O)CC2)c2ncnc(N)c12 (stereo not shown)", "observed": "cell-free assay", "tested at": "10 µM", "quantity": "remaining signal", "value": "25%"}
{"Structure (SMILES)": "CCCS(=O)(=O)Nc1ccc(F)c(C(=O)c2c[nH]c3ncc(-c4ccc(Cl)cc4)cc23)c1F", "observed": "enzyme activity", "action": "inhibitor", "tested at": "1 µM", "quantity": "inhibition", "value": "< 20%"}
{"Structure (SMILES)": "CNC(=O)c1cc(Oc2ccc(NC(=O)Nc3ccc(Cl)c(C(F)(F)F)c3)cc2)ccn1", "observed": "enzyme activity", "action": "inhibitor", "tested at": "10 µM", "quantity": "inhibition", "value": "75%"}
{"Structure (SMILES)": "N#CCCc1ccc2c(c1)-c1[nH]c3ccc([N+](=O)[O-])cc3c1CC(=O)N2", "observed": "cell-free assay", "tested at": "0.5 µM", "quantity": "remaining signal", "value": "29.9%"}
{"Structure (SMILES)": "COc1cc(Nc2cnc(C#N)c(O[C@H](C)CN(C)C)n2)ncc1-c1cnn(C)c1", "observed": "enzyme activity", "action": "inhibitor", "technique": "radiometric", "tested at": "10 µM", "quantity": "remaining activity", "value": "67%"}
{"Structure (SMILES)": "CO[C@@H](C)c1c(Nc2ccc([C@H](N(C)C(=O)C3CCS(=O)(=O)CC3)C(F)(F)F)cc2)cnc2cc(Cl)nn12", "observed": "cell-free assay", "technique": "competition with immobilised ligand", "tested at": "1 µM", "quantity": "remaining binding", "value": "100%"}
{"Structure (SMILES)": "CC(C)(C)c1nc2c(s1)c1nc(N)ncc1c1ccc(NS(=O)(=O)c3c(F)cccc3F)c(F)c12", "observed": "enzyme activity", "action": "inhibitor", "technique": "radiometric", "tested at": "1 µM", "quantity": "remaining activity", "value": "90%"}
{"Structure (SMILES)": "O=C(Nc1cnn(-c2csc(C(=O)NC3COC3)c2)c1)Nc1c(F)cccc1Cl", "observed": "enzyme activity", "action": "inhibitor", "tested at": "5 µM", "quantity": "remaining activity", "value": "62.2%"}
{"Structure (SMILES)": "O=S(=O)(NC1CCC(c2cc(F)ccc2F)(S(=O)(=O)c2ccc(Cl)cc2)CC1)C(F)(F)F (stereo not shown)", "observed": "cell-free assay", "technique": "competition with immobilised ligand", "tested at": "1 µM", "quantity": "remaining binding", "value": "100%"}
{"Structure (SMILES)": "Cc1ccc(Nc2nccc(N(C)c3ccc4c(C)n(C)nc4c3)n2)cc1S(N)(=O)=O", "observed": "enzyme activity", "action": "inhibitor", "tested at": "10 µM", "quantity": "inhibition", "value": "80%"}
{"Structure (SMILES)": "COc1cc(-c2cn(C3CCc4c(F)cccc4N(CC(F)(F)F)C3=O)nn2)ccc1-n1cnc(C)c1 (stereo not shown)", "observed": "cell-free assay", "technique": "competition with immobilised ligand", "tested at": "1 µM", "quantity": "remaining binding", "value": "84%"}
{"Structure (SMILES)": "CC/C(=N\\NC(=O)NCc1cccc(O)c1)c1ccc(O)c(C)c1O", "observed": "enzyme activity", "action": "inhibitor", "tested at": "0.1 µM", "quantity": "inhibition", "value": "-1%"}
{"Structure (SMILES)": "C[C@@H]1CN(c2cc(-c3n[nH]c4ccc(OC5(C)CC5)cc34)ncn2)C[C@H](C)O1", "observed": "cell-free assay", "technique": "competition with immobilised ligand", "tested at": "0.1 µM", "quantity": "remaining binding", "value": "84%"}
{"Structure (SMILES)": "FC(F)(F)Oc1cccc(-c2cnc3ccc(-c4ccncc4)nn23)c1", "observed": "enzyme activity", "action": "inhibitor", "technique": "radiometric", "tested at": "5 µM", "quantity": "activity vs control", "value": "63%"}
{"Structure (SMILES)": "Cc1cc(NC(=O)c2cccc3cc(-c4cccc5[nH]nc(N)c45)ccc23)ccc1F", "observed": "enzyme activity", "action": "inhibitor", "tested at": "0.1 µM", "quantity": "activity vs control", "value": "110%"}
{"Structure (SMILES)": "CNC(=O)c1ccc(Nc2ncc(C(F)(F)F)c(NCc3nccnc3N(C)S(C)(=O)=O)n2)cc1", "observed": "cell-free assay", "technique": "competition with immobilised ligand", "tested at": "0.1 µM", "quantity": "remaining binding", "value": "44%"}
{"Structure (SMILES)": "C=CC(=O)Nc1cc(Nc2nccc(Nc3cc(Cl)c(F)cc3C(C)(C)O)n2)c(OC)cc1N1CC[C@@H](N(C)C)C1", "observed": "enzyme activity", "action": "inhibitor", "tested at": "1 µM", "quantity": "inhibition", "value": "-3%"}
{"Structure (SMILES)": "Oc1cccc(-c2nc(N3CCOCC3)c3oc4ncccc4c3n2)c1", "observed": "enzyme activity", "action": "inhibitor", "tested at": "10 µM", "quantity": "remaining activity", "value": "116%"}
{"Structure (SMILES)": "CN(C)C1CCN(CC#Cc2nn(C3CCCC3)c3nc(NCc4ccccc4)ncc23)C1 (stereo not shown)", "observed": "enzyme activity", "action": "inhibitor", "technique": "FRET", "tested at": "1 µM", "quantity": "inhibition", "value": "17%"}
{"Structure (SMILES)": "O=C(NCc1ncc(C(F)(F)F)cc1Cl)c1ccc2c(c1)C1(CCS(=O)(=O)CC1)[C@@H](C1CC1)N2S(=O)(=O)c1ccc(F)cc1", "observed": "cell-free assay", "technique": "competition with immobilised ligand", "tested at": "1 µM", "quantity": "remaining binding", "value": "85%"}
{"Structure (SMILES)": "COc1cc(/C=C/C(=O)CC(=O)/C=C/c2ccc(O)c(OC)c2)ccc1O", "observed": "enzyme activity", "action": "inhibitor", "tested at": "1 µM", "quantity": "activity vs control", "value": "78%"}
{"Structure (SMILES)": "CCS(=O)(=O)c1cc2cc(C[C@@](O)(CC(C)(C)c3ccc(F)cc3C(N)=O)C(F)(F)F)[nH]c2cn1", "observed": "cell-free assay", "technique": "competition with immobilised ligand", "tested at": "1 µM", "quantity": "remaining binding", "value": "79%"}
{"Structure (SMILES)": "Cc1cnc(NC2CCOCC2)nc1-n1cnc(C(=O)NC(CN)c2cc(F)cc(Cl)c2)c1 (stereo not shown)", "observed": "enzyme activity", "action": "inhibitor", "technique": "radiometric", "tested at": "1 µM", "quantity": "remaining activity", "value": "103%"}
{"Structure (SMILES)": "O=C1Nc2ccc(Cl)cc2C1=Cc1cc(Cl)c(O)c(Cl)c1", "observed": "cell-free assay", "tested at": "0.5 µM", "quantity": "remaining signal", "value": "22.4%"}
{"Structure (SMILES)": "COc1cc2ncnc(Nc3ccc(Oc4ccccc4)c(C)c3C)c2cc1OC", "observed": "enzyme activity", "action": "inhibitor", "tested at": "1 µM", "quantity": "inhibition", "value": "-1%"}
{"Structure (SMILES)": "CCN(CC)CCNC(=O)c1c(C)[nH]c(/C=C2\\C(=O)Nc3ccc(F)cc32)c1C", "observed": "enzyme activity", "action": "inhibitor", "tested at": "0.3 µM", "quantity": "inhibition", "value": "48%"}
{"Structure (SMILES)": "COc1ccc2c(c1)O[C@@H](c1ccc(OC)c(OC)c1)C[C@H]2NC(=O)C1(c2ccc3c(c2)OC(F)(F)O3)CC1", "observed": "cell-free assay", "technique": "competition with immobilised ligand", "tested at": "1 µM", "quantity": "remaining binding", "value": "77%"}
{"Structure (SMILES)": "FC(F)c1nc2ccccc2n1-c1nc(N2CCOCC2)nc(N2CCOCC2)n1", "observed": "enzyme activity", "action": "inhibitor", "tested at": "10 µM", "quantity": "remaining activity", "value": "102%"}
